From publication PMC6307981 (Journal of Pharmaceutical Sciences, 2019)

Experiments:
[1] = Equilibrium solubility of the crystalline compounds; type: physicochemical; settings: 37°C, >24 h, mean ± s.d., n = 3, LLOQ 1 μg/mL
Outline: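 Excess crystalline solid (2-3 mg per 1 mL) in water held at 37°C for >24 h. Supernatant cleared by centrifugation at 30,279 × g for ≥20 min, then quantified by HPLC-UV: isocratic C18 column at 50°C, acetonitrile/water 80:20 or 70:30 depending on compound, 1 mL/min, detection at 280 nm, calibration against acetonitrile standards.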

[2] = Metabolic stability in human liver microsomes; type: in vitro ADME
Outline: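 Incubated with 0.5 mg/mL human liver microsomes at 1 μM compound in 100 mM KPO4, pH 7.4, started with 1 mM NADPH. Aliquots at 0, 5, 10, 20, 40 and 60 min quenched in cold acetonitrile. Parent remaining measured by LC-MS/MS.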

[3] = type: in vivo, rats (male; Sprague-Dawley); settings: rat
Outline: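 Male Sprague-Dawley rats, lightly isoflurane-anaesthetised, got 250 μL dosing solution intratracheally by catheter to the tracheal bifurcation at 0.067, 0.12 or 0.28 mg/kg. Plasma, lung and, in one study, BAL sampled to 24 or 48 h and assayed by LC-MS. Four-compartment model with central lung fixed at 2 g and BAL plus lung summed. M3 used for <LLOQ data; VPC; apparent parameters scaled to 0.3 kg.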

[4] = from human liver microsomes data
[5] = intratracheal, apparent parameter of final model, scaled to 0.3 kg
[6] = intratracheal, final model, scaled to 0.3 kg

Compound: CCCCCCCCCc1nc2cc(Cl)ccc2c(=O)n1N [SEN001, 3-amino-7-chloro-2-nonylquinazolin-4(3H)-one]
- Solubility in water [1]: <LLOQ
- CLH (hepatic clearance) [2, 4]: 747.9 mL/min
- EH (hepatic extraction ratio) [2, 4]: 0.50
- CLint (intrinsic clearance) ([2]; human liver microsomes, 1 μM compound): 1491.7 mL/min
- half-life at 1 μM ([2]; human, liver microsomes, pH 7.4): 54.4 min
- Time of distribution equilibrium (lung, BAL, plasma) ([3]; intratracheal 0.067 mg/kg): 2 h
- CLC, clearance central [3, 5]: 0.0745 L/h
- CLLP, clearance lung to plasma [3, 5]: 0.0175 L/h
- VC, volume of distribution central [3, 5]: 0.0855 L
- FBAL, fraction in BAL ([3]; intratracheal, final model (Table 5)): 0.980%
- QL, intercompartmental clearance lung [3, 6]: 0.00596 L/h
- VLP, volume of distribution deep lung [3, 6]: 0.0582 L
